Active and inactive are the calls of the source. The calls are words filed in the database; no cut-off is given here.

The subject of data set [1] is Mus musculus. Briefly: Potentiation of serum IgG/recombinant Porphyromonas gingivalis HagB induced-immune response in BALB/c mouse at 100 ug, sc immunized on day 14 and 28 after 42 days by ELISA. The data set is classed as functional, organism-based. Put shortly:
(§1)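 Mice from Frederick Cancer Research were immunized with rHagB plus adjuvant (100 or 50 μg; adjuvant given at 1.0 mg/mL as solution or suspension with antigen). Retro-orbital blood was collected before and after immunization, and serum was stored at −20 °C. ELISA plates were coated with rHagB (1 μg/mL) in borate buffered saline pH 8.2; serial two-fold serum dilutions were run in duplicate.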
A general note: ELISA stands for enzyme-linked immunosorbent assay.

The test system of data set [2] is Mus musculus. Briefly: Potentiation of serum IgG/recombinant Porphyromonas gingivalis HagB induced immune response n BALB/c mouse at 100 ug, sc immunized on day 14 and 28 measured week 4 and 6 post immunization by ELISA. The data set is classed as functional, organism-based. Put shortly:
as §1

In data set [3] the test system is Mus musculus. Briefly: Potentiation of recombinant Porphyromonas gingivalis HagB induced Th1/Th2 immune response in BALB/c mouse assessed as increase in IgG1 levels at 100 ug, sc measured at week 4 and 6 by ELISA. It counts as functional, organism-based. Put shortly: as §1
Data set [4] has as its system Mus musculus. Briefly: Potentiation of recombinant Porphyromonas gingivalis HagB induced Th1/Th2 immune response in BALB/c mouse assessed as increase in IgG2a levels at 100 ug, sc measured at week 4 and 6 by ELISA. The data set is classed as functional, organism-based. The gist of the method:
as §1

Data set [5] deals with Mus musculus. Briefly: Potentiation of recombinant Porphyromonas gingivalis HagB induced Th1/Th2 immune response in BALB/c mouse assessed as increase in IgG1 levels at 50 ug, sc measured at week 4 and 6 by ELISA. The data set is classed as functional, organism-based. Put shortly:
as §1

The test system of data set [6] is Mus musculus. Briefly: Potentiation of recombinant Porphyromonas gingivalis HagB induced Th1/Th2 immune response in BALB/c mouse assessed as increase in IgG2a levels at 50 ug, sc measured at week 4 and 6 by ELISA. It counts as functional, organism-based. Put shortly:
as §1

A short description of data set [7]: Toxicity in BALB/c mouse assessed as effect on body weight at 50 to 100 ug, sc measured after 41 days. The data set is classed as organism-based. Particulars: in vivo, 984 h. Put shortly:
(§2)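 Mice were weighed before each immunization and on day 42 after the last immunization. Adjuvant was given with rHagB antigen at 100 μg, or at 50 μg for one group.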

In data set [8] the test system is Mus musculus. Briefly: Potentiation of recombinant Porphyromonas gingivalis HagB induced Th1/Th2 immune response in BALB/c mouse assessed as increase in IgG1 levels at 100 ug, sc measured at week 4 by ELISA. It counts as functional, organism-based. The gist of the method: as §1
A short description of data set [9]: Toxicity in BALB/c mouse assessed as effect on body weight at 100 ug, sc measured after 41 days. The data set is classed as organism-based. Particulars: in vivo, 984 h. Put shortly: as §2

Consider `CCCCCCCCCCCCNC(=O)[C@H]1O[C@@H](O[C@H]2CC[C@]3(C)[C@H]4CC=C5[C@@H]6CC(C)(C)CC[C@]6(C(=O)O[C@@H]6O[C@H](C)[C@H](O)[C@H](O)[C@H]6O[C@@H]6O[C@@H](C)[C@H](O[C@@H]7OC[C@@H](O)[C@H](O[C@@H]8OC[C@@H](O)[C@H](O)[C@H]8O)[C@H]7O)[C@@H](O[C@@H]7O[C@H](CO)[C@@H](O)[C@H](O)[C@H]7O)[C@H]6O)[C@H](O)C[C@@]5(C)[C@]4(C)CC[C@H]3[C@]2(C)C=O)[C@H](O[C@@H]2O[C@H](CO)[C@H](O)[C@H](O)[C@H]2O)[C@@H](O[C@@H]2OC[C@@H](O)[C@H](O)[C@H]2O)[C@@H]1O`, for which the result with Mus musculus [1], in the data set on Mus musculus [2], in the data set on Mus musculus [3], in the data set with Mus musculus [4], with Mus musculus [5] and in the data set on Mus musculus [6] was Active. Further, the Activity entry in [7] is reported as “Non-Toxic”.

Regarding `CCCCCCCCCCCCNC(=O)[C@H]1O[C@@H](O[C@H]2CC[C@]3(C)[C@H]4CC=C5[C@@H]6CC(C)(C)CC[C@]6(C(=O)O[C@@H]6O[C@H](C)[C@H](O)[C@H](O)[C@H]6O[C@@H]6O[C@@H](C)[C@H](O[C@@H]7OC[C@@H](O)[C@H](O[C@@H]8OC[C@](O)(CO)[C@H]8O)[C@H]7O)[C@@H](O)[C@H]6O)[C@H](O)C[C@@]5(C)[C@]4(C)CC[C@H]3[C@]2(C)C=O)[C@H](O[C@@H]2O[C@H](CO)[C@H](O)[C@H](O)[C@H]2O)[C@@H](O[C@@H]2OC[C@@H](O)[C@H](O)[C@H]2O)[C@@H]1O`, the result with Mus musculus [1], with Mus musculus [4] and with Mus musculus [8] was inactive. For the same compound, in data set [9], the Activity entry is given as “Non-Toxic”.

The values are drawn from ChEMBL document CHEMBL4368917, “Synthesis and Evaluation of a QS-17/18-Based Vaccine Adjuvant” (J Med Chem, 2019).
